Measurements as given in ChEMBL document CHEMBL1126581 (J Med Chem, 1993).
Where a SMILES comes first, the peptide text is derived from it. [ ]: non-standard residue; d: D form. The star is where a group is joined. dHpg = N[C@@H](C(=O)O)c1ccc(O)cc1; dChg = N[C@@H](C(=O)O)C1CCCCC1; dPhg = N[C@@H](C(=O)O)c1ccccc1; Boc = CC(C)(C)OC(=O)*

Legend:
[1] = target: Plasminogen (Homo sapiens, UniProt P00747); experiment: Inhibitory activity against plasmin
[2] = Selectivity was expressed as the ratio is IC 50 of t-PA / thrombin
Summary of the method: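 Ratio of t-PA IC50 to thrombin IC50. Amidolytic assays in 0.1 M Tris-HCl (pH 7.4) at 25 °C: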

[3] = target: Coagulation factor X (Bos taurus) (UniProt P00743); experiment: Inhibitory activity against factor Xa
[4] = Selectivity was expressed as the ratio is IC 50 of plasmin / thrombin
Summary of the method: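 Ratio of plasmin IC50 to thrombin IC50. Amidolytic assays at 25 °C in 0.1 M Tris-HCl (pH 7.4):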

[5] = target: Prothrombin (Bos taurus) (UniProt P00735); experiment: Inhibitory activity against thrombin
[6] = target: Serine protease 1 (Homo sapiens, UniProt P07477); experiment: Inhibitory activity against trypsin
Summary of the method: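 Trypsin 93 ng/mL hydrolysing Bz-Phe-Val-Arg-pNA 0.125 mg/mL, 0.1 M Tris-HCl pH 7.4, 25 °C. […] Varying peptide concentrations, 5-min preincubation. IC50 is the concentration producing 50% inhibition of activity against a blank control.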

Chain of Plasminogen (P00747 97-580 limits assumed): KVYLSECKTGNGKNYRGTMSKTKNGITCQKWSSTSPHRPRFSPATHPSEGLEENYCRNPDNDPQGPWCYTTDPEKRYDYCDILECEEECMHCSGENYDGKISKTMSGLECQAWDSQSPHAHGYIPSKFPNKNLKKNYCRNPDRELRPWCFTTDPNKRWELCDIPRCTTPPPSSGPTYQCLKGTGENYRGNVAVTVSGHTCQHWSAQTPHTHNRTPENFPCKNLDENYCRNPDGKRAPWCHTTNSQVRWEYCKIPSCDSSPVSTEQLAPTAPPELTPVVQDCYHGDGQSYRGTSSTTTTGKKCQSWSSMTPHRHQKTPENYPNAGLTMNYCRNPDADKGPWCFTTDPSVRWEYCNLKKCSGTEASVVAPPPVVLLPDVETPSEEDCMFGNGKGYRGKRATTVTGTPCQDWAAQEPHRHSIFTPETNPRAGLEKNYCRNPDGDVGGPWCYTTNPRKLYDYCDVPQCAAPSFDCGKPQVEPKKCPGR
Chain of Plasminogen (P00747 581-810 limits assumed): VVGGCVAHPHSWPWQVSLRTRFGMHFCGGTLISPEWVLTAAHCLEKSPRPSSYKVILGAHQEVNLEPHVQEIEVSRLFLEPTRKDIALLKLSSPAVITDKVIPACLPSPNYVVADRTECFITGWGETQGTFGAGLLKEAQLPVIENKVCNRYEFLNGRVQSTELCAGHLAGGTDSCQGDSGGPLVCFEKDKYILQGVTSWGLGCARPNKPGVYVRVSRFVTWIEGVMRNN
Chain of Coagulation factor X (Bos taurus) (P00743 whole entry, looked up): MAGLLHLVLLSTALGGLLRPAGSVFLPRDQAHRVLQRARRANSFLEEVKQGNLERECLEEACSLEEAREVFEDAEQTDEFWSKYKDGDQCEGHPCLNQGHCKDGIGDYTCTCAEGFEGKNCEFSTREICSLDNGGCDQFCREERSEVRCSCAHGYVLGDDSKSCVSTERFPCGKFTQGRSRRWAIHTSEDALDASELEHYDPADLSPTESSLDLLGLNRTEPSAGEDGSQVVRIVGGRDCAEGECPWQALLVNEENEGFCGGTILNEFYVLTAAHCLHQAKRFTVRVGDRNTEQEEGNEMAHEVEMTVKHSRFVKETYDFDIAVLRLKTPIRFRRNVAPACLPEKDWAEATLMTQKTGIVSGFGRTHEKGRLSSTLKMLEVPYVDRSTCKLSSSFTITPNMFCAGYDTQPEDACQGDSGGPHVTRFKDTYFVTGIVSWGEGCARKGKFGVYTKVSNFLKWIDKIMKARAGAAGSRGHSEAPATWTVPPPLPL
Chain of Serine protease 1 (P07477 whole entry): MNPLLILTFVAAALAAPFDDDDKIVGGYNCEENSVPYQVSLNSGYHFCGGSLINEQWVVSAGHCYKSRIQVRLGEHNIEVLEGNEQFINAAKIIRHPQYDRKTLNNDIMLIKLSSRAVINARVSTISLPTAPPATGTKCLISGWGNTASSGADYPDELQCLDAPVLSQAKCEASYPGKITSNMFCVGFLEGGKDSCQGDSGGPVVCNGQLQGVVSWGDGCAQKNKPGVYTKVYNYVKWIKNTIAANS

| IC50 [1] | Selectivity ratio [2] | IC50 [3] | Selectivity ratio [4] | IC50 [5] | IC50 [6] | Structure (SMILES) |
| --- | --- | --- | --- | --- | --- | --- |
|  |  |  | 3 |  |  | CC(C)(C)OC(=O)N[C@H](C(=O)N1CCC[C@H]1C(=O)NC(C=O)CCCN=C(N)N)c1cccc2ccccc12 (some centres not stated) |
| 18000 nM |  | 31000 nM |  | 94 nM | 180 nM | C[C@H](C(=O)N1CCC[C@H]1C(=O)NC(C=O)CCCNC(=N)N)c1ccccc1 (some centres not stated) |
| 180 nM |  | 69 nM |  | 28 nM | 15 nM | CC(C)(C)OC(=O)NC(C(=O)N1CCC[C@H]1C(=O)NC(C=O)CCCNC(=N)N)c1ccc(Cl)c(Cl)c1 (some centres not stated) |
| 55 nM | 670 | 50 nM | 3 | 18 nM | 9 nM | CC(C)(C)OC(=O)N[C@@H](C(=O)N1CCC[C@H]1C(=O)NC(C=O)CCCN=C(N)N)c1ccc2ccccc2c1 (some centres not stated) |
| 98 nM | 540 | 260 nM | 6 | 16 nM | 9.8 nM | CC(C)(C)OC(=O)N[C@@H](C(=O)N1CCC[C@H]1C(=O)N[C@H](C=O)CCCN=C(N)N)c1ccccc1 (Boc-[dPhg]-Pro-Arg-aldehyde) |
| 180 nM |  | 210 nM |  | 55 nM | 29 nM | CC(C)(C)OC(=O)N[C@H](C(=O)N1CCC[C@H]1C(=O)NC(C=O)CCCNC(=N)N)c1cccc2ccccc12 (some centres not stated) |
| 190 nM | 20 | 1600 nM | 4 | 45 nM | 14 nM | CC(C)(C)OC(=O)N[C@H](Cc1ccccc1)C(=O)N1CCC[C@H]1C(=O)N[C@H](C=O)CCCN=C(N)N |
| 490 nM |  | 2200 nM |  | 18 nM | 18 nM | CN[C@@H](C(=O)N1CCC[C@H]1C(=O)N[C@H](C=O)CCCNC(=N)N)c1ccccc1 |
| 620 nM |  | 1400 nM |  | 23 nM | 14 nM | CC(C)(C)OC(=O)N[C@@H](C(=O)N1CCC[C@H]1C(=O)NC(C=O)CCCNC(=N)N)c1cccc2ccccc12 (some centres not stated) |
|  | 870 |  | 30 |  |  | CC(C)(C)OC(=O)N[C@@H](C(=O)N1CCC[C@H]1C(=O)NC(C=O)CCCN=C(N)N)c1cccc2ccccc12 (some centres not stated) |

More lines, now with the values behind:

| Structure (SMILES) | IC50 [1] | Selectivity ratio [2] | IC50 [3] | Selectivity ratio [4] | IC50 [5] | IC50 [6] |
| --- | --- | --- | --- | --- | --- | --- |
| CO[C@H](C(=O)N1CCC[C@H]1C(=O)NC(C=O)CCCN=C(N)N)c1ccccc1 (some centres not stated) | 15000 nM | 3400 | 27000 nM | 60 | 250 nM |  |
| CN[C@@H](C(=O)N1CCC[C@H]1C(=O)N[C@H](C=O)CCCN=C(N)N)c1ccccc1 |  | 2300 |  | 30 |  |  |
| CC[C@H](C(=O)N1CCC[C@H]1C(=O)NC(C=O)CCCNC(=N)N)c1ccccc1 (some centres not stated) | 21000 nM |  | 33000 nM |  | 130 nM | 350 nM |
| N=C(N)NCCC[C@@H](C=O)NC(=O)[C@@H]1CCCN1C(=O)[C@@H]1NCCc2ccccc21 | 1500 nM |  |  |  | 19 nM | 23 nM |
| C[C@H](C(=O)N1CCC[C@H]1C(=O)NC(C=O)CCCN=C(N)N)c1ccccc1 (some centres not stated) |  | > 100 |  | 190 |  |  |
| CC(C)(C)OC(=O)N[C@@H](C(=O)N1CCC[C@H]1C(=O)N[C@H](C=O)CCCN=C(N)N)c1ccc(F)cc1 | 85 nM | 600 | 1600 nM | 4 | 30 nM | 19 nM |
| NC(N)=NCCC[C@@H](C=O)NC(=O)[C@@H]1CCCN1C(=O)[C@H](N)c1ccccc1 (H-[dPhg]-Pro-Arg-aldehyde) | 910 nM | 2200 | 1600 nM | 50 | 18 nM | 19 nM |
| N=C(N)NCCC[C@@H](C=O)NC(=O)[C@@H]1CCCN1C(=O)[C@H]1Cc2ccccc2CN1 |  |  | 4100 nM |  | 25 nM | 19 nM |
| CC(C)(C)OC(=O)N[C@H](C(=O)N1CCC[C@H]1C(=O)N[C@H](C=O)CCCN=C(N)N)c1ccc(F)cc1 | 770 nM | 1100 | 6700 nM | 9 | 85 nM | 24 nM |
| CC(C)(C)OC(=O)N[C@@H](C(=O)N1CCC[C@H]1C(=O)N[C@H](C=O)CCCN=C(N)N)C1CCCCC1 (Boc-[dChg]-Pro-Arg-aldehyde) | 81 nM | 190 | 81 nM | 7 | 12 nM | 13 nM |
| CC[C@H](C(=O)N1CCC[C@H]1C(=O)NC(C=O)CCCN=C(N)N)c1ccccc1 (some centres not stated) |  | > 800 |  | 160 |  |  |
| CC(C)(C)OC(=O)N[C@@H](C(=O)N1CCC[C@H]1C(=O)N[C@H](C=O)CCCN=C(N)N)c1ccc(O)cc1 (Boc-[dHpg]-Pro-Arg-aldehyde) | 94 nM | 180 | 200 nM | 1 | 89 nM | 17 nM |
| CC(C)(C)OC(=O)N[C@@H](C(=O)N1CCC[C@H]1C(=O)N[C@H](C=O)CCCN=C(N)N)c1ccsc1 | 150 nM | 180 | 190 nM | 2 | 73 nM | 13 nM |
| N=C(N)NCCC[C@@H](C=O)NC(=O)[C@@H]1CCCN1C(=O)C1CCc2ccccc2N1 (some centres not stated) | 15000 nM | 210 | 12000 nM | 5 | 3100 nM | 570 nM |
| CC(C)(C)OC(=O)NC(C(=O)N1CCC[C@H]1C(=O)NC(C=O)CCCN=C(N)N)c1cccc(C(F)(F)F)c1 (some centres not stated) | 130 nM | 560 | 1400 nM | 5 | 27 nM | 19 nM |
| CC(C)(C)OC(=O)NC(C(=O)N1CCC[C@H]1C(=O)NC(C=O)CCCN=C(N)N)c1ccc(Cl)c(Cl)c1 (some centres not stated) |  | 1100 |  | 6 |  |  |
| C[C@@H](C(=O)N1CCC[C@H]1C(=O)NC(C=O)CCCN=C(N)N)c1ccccc1 (some centres not stated) | 41000 nM |  | 81000 nM | 8 | 5100 nM | 890 nM |
